Key:
Format in all cases: functional
[1] = tested on: Staphylococcus aureus; test: Antimicrobial activity against methicillin-resistant Staphylococcus aureus embedded in MRD biofilm model at 3 mg/ml after 15 mins
In short: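 MRSA clinical isolates from catheter-related bacteremia. Infusate of 2 × 10^5 CFU/ml in 5% dextrose water pumped through a modified Robbins device at 60 ml/h for 8 h at 37°C, then 10 h further incubation and a 2 h saline flush. Catheter segments soaked in drug in Mueller-Hinton broth for 15 min at 37°C, scrape-sonicated in TSB, plated on blood agar overnight. Mean CFU/ml, capped at 500.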

[2] = tested on: Staphylococcus aureus; test: Antimicrobial activity against methicillin-resistant Staphylococcus aureus embedded in MRD biofilm model at 3 mg/ml after 15 mins in drug assessed as 24 hr regrowth
In short: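 MRSA biofilm grown on catheter segments in a modified Robbins device: 5% dextrose infusate at 2 × 10^5 CFU/ml, 60 ml/h for 8 h at 37°C, then 10 h incubation and a saline flush. Segments exposed to drug in broth for 15 min at 37°C, then reincubated 24 h at 37°C in Mueller-Hinton broth, scrape-sonicated and plated on blood agar. Mean CFU/ml, capped at 500.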

[3] = tested on: Candida parapsilosis; test: Antimicrobial activity against Candida parapsilosis embedded in MRD biofilm at 3 mg/ml after 15 mins
In short: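 MRD catheter segments colonized by infusing C. parapsilosis-infected 5% dextrose (2 × 10^2 CFU/ml) at 60 ml/h for 8 h at 37°C, then incubated 10 h more and flushed with saline 2 h. Segments soaked 15 min at 37°C in drug in Mueller-Hinton broth (MHB alone as control). Then scrape-sonicated 5 min in Trypticase soy broth and plated on blood agar overnight. Mean CFU/ml ± SD reported, capped at 500.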

[4] = tested on: Candida parapsilosis; test: Antimicrobial activity against Candida parapsilosis embedded in MRD biofilm at 3 mg/ml after 15 mins in drug assessed as 24 hr regrowth
In short: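 MRD C. parapsilosis-colonized segments were soaked 15 min at 37°C in drug in broth. A second set was reincubated 24 h at 37°C in Mueller-Hinton broth, scrape-sonicated and plated on sheep blood agar overnight. Regrowth is given as mean CFU/ml ± SD, capped at 500.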

[5] = tested on: Staphylococcus aureus; test: Antimicrobial activity against methicillin-resistant Staphylococcus aureus in silicone disk biofilm at 3 mg/ml after 60 mins
In short: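 Silicone disks preconditioned in human plasma for 24 h at 37°C with shaking, then shaken 24 h at 37°C with MRSA at 5.5 × 10^5 cells/ml in MHB. Disks washed 30 min in 0.9% saline, exposed to drug for 1 h at 37°C, sonicated 5 min in saline, vortexed and plated on blood agar overnight. 5–10 replicates. Mean CFU/ml, capped at 5,000.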

[6] = tested on: Staphylococcus aureus; test: Antimicrobial activity against methicillin-resistant Staphylococcus aureus in silicone disk biofilm at 3 mg/ml after 60 mins in drug assessed as 24 hr regrowth
In short: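 MRSA biofilm on plasma-coated silicone disks (inoculum 5.5 × 10^5 cells/ml in MHB, 24 h, 37°C, shaking), saline-washed, then exposed to drug for 1 h at 37°C. Disks washed in saline, incubated overnight at 37°C in Trypticase soy broth, sonicated 5 min in that broth and plated on blood agar. 5–10 replicates. Mean CFU/ml, capped at 5,000.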

[7] = tested on: Candida parapsilosis; test: Antimicrobial activity against Candida parapsilosis in silicone disk biofilm at 3 mg/ml after 60 mins
In short: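 Silicone disks were preconditioned in human plasma for 24 h at 37°C with shaking. They were then colonized 24 h with C. parapsilosis at 5.5 × 10^5 cells/ml in MHB and washed 30 min in saline. Disks were exposed 1 h at 37°C to drug or MHB, sonicated 5 min in saline, vortexed and plated on blood agar. 5–10 replicates; mean CFU/ml ± SD, capped at 5,000.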

[8] = tested on: Candida parapsilosis; test: Antimicrobial activity against Candida parapsilosis in silicone disk biofilm at 3 mg/ml after 60 mins in drug assessed as 24 hr regrowth
In short: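 C. parapsilosis biofilm on plasma-coated silicone disks was exposed 1 h at 37°C to drug, then saline-washed and incubated overnight at 37°C in Trypticase soy broth. Disks were then sonicated 5 min in that broth and plated on sheep blood agar. 5–10 replicates; regrowth is given as mean CFU/ml ± SD, capped at 5,000.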

How did the CFU/ml [1] turn out when `CN(C)c1ccc(O)c2c1C[C@H]1C[C@H]3[C@H](N(C)C)C(O)=C(C(N)=O)C(=O)[C@@]3(O)C(O)=C1C2=O` [MINOCYCLINE] was run?
Its CFU/ml is 324.

What about the CFU/ml [2] of the same compound?
The CFU/ml was 308.

What about the CFU/ml [3] of the same compound?
Its CFU/ml is 138.

And the CFU/ml [4]?
Its CFU/ml is 500.

What about the CFU/ml [5] of the same compound?
Its CFU/ml is 5000.

What about the CFU/ml [6] of the same compound?
The CFU/ml was 5000.

What about the CFU/ml [7] of the same compound?
The CFU/ml was 5000.

And the CFU/ml [8]?
Its CFU/ml is 5000.
